According to ChEMBL document CHEMBL5329167, “Design, synthesis and evaluation of halogenated phenazine antibacterial prodrugs targeting nitroreductase enzymes for activation” (RSC Med Chem, 2023):
Values after ≈ are worked out from the molar mass of the structure shown. Active and inactive are the calls of the source. No cut-off for these calls is given here.

How the values were obtained:
[1] = Metal chelating activity assessed as formation of phenazine-iron complex measured for 1 to 60 mins by UV-vis spectroscopy; settings: time 1-60 min
Method in brief: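 Compound from a 10 mM DMSO stock diluted in DMSO in a cuvette, alone or with ammonium iron(II) sulfate hexahydrate (10 mM aqueous stock). Spectra of the compound-only cuvette and the iron-containing cuvette are compared by UV-vis spectrometry to judge phenazine–iron(II) complex formation.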

Staphylococcus aureus [2] = experiment: Antibacterial activity against methicillin-resistant Staphylococcus aureus 1707 assessed as zone of inhibition at 10 mM incubated for 16 hrs by agar diffusion assay; format: functional
Method in brief: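 Modified Kirby-Bauer disk diffusion. 100 µL MRSA 1707 inoculum (OD₆₀₀ 0.7, ~10⁸ CFU) spread on LB agar and left 30 min. 10 µL of 10 mM DMSO compound solution then pipetted onto the plate. Incubation 16 h at 37 °C; zone of inhibition area (cm²) measured. Three independent experiments.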

Staphylococcus aureus [3] = experiment: Antibacterial activity against methicillin-resistant Staphylococcus aureus 1707 assessed as bacterial growth inhibition incubated for 16 hrs by CLSI based broth microdilution method; format: functional
Method in brief: (§1)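 Broth microdilution per CLSI in LB, eleven two-fold serial dilutions spanning 0.10 to 100 µM. Inoculum ~10⁵ cells/well from fresh log-phase culture (OD₆₀₀ 0.6–0.8). MIC taken as lowest concentration preventing growth after 16 h at 37 °C, read by OD₆₀₀ turbidity. DMSO vehicle control, top 0.5% v/v. At least three independent experiments.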

Staphylococcus aureus [4] = experiment: Antibacterial activity against methicillin-resistant Staphylococcus aureus BAA-1707 assessed as bacterial growth inhibition incubated for 16 hrs by CLSI based broth microdilution method; format: functional; method in brief: as §1
Staphylococcus aureus [5] = experiment: Antibacterial activity against methicillin-resistant Staphylococcus aureus BAA-44 assessed as bacterial growth inhibition incubated for 16 hrs by CLSI based broth microdilution method; format: functional; method in brief: as §1
[6] = tested on: Staphylococcus epidermidis; experiment: Antibacterial activity against Staphylococcus epidermidis 12228 assessed as bacterial growth inhibition incubated for 16 hrs by CLSI based broth microdilution method; format: functional
Method in brief: (§2)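 CLSI broth microdilution in LB: eleven 2-fold serial dilutions, 0.10–100 µM. DMSO vehicle/negative control diluted from 0.5% v/v. Wells seeded with ~10⁵ cells from log-phase culture (OD₆₀₀ 0.6–0.8), held 16 h at 37 °C. MIC taken as the lowest concentration preventing growth by OD₆₀₀ turbidity. Minimum three independent experiments.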

[7] = tested on: Staphylococcus epidermidis; experiment: Antibacterial activity against methicillin-resistant Staphylococcus epidermidis 35984 assessed as bacterial growth inhibition incubated for 16 hrs by CLSI based broth microdilution method; format: functional; method in brief: as §1
Enterococcus = experiment: Antibacterial activity against vancomycin-resistant Enterococcus 700221 assessed as bacterial growth inhibition incubated for 16 hrs by CLSI based broth microdilution method; format: functional
Method in brief: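 Growth scored by OD₆₀₀ turbidity after 16 h at 37 °C; MIC is the lowest concentration preventing growth. DMSO vehicle control up to 0.5% v/v. Three or more independent experiments.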

Enterococcus faecalis = experiment: Antibacterial activity against Enterococcus faecalis OG1RF assessed as bacterial growth inhibition incubated for 16 hrs by CLSI based broth microdilution method; format: functional
Method in brief: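 Broth microdilution per CLSI in brain-heart infusion: eleven 2-fold dilutions spanning 0.10–100 µM, with DMSO vehicle/negative control topping at 0.5% v/v. Inoculum ~10⁵ cells/well from log-phase culture (OD₆₀₀ 0.6–0.8). 37 °C, 16 h. MIC is the lowest concentration preventing growth, read as OD₆₀₀ turbidity. At least three independent experiments.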

Streptococcus pneumoniae = experiment: Antibacterial activity against Streptococcus pneumoniae 6303 assessed as bacterial growth inhibition incubated for 16 hrs by CLSI based broth microdilution method; format: functional; method in brief: as §2
[8] = Hemolytic activity against red blood cells (unknown origin) at 200 uM; format: toxicity, cell-based, Erythrocyte; settings: read-out: Activity
[9] = Cytotoxicity against HEK293 cells incubated for 48 hrs by MTT assay; format: toxicity, cell-based; settings: human
Method in brief: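 HEK-293 cells (10⁴/well) in DMEM with 10% FBS, penicillin/streptomycin, settled overnight at 37 °C, 5% CO₂. Medium replaced with compound at 0.10–100 µM (2-fold steps); DMSO as negative control. After 48 h at 37 °C, MTT (5 mg/mL stock) added for 3 h. Formazan dissolved in DMSO, OD read at 570 nm. Eight replicates per treatment.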

Staphylococcus aureus [10] = experiment: Antibacterial activity against methicillin-resistant Staphylococcus aureus clinical isolate 2 assessed as bacterial growth inhibition incubated for 16 hrs by CLSI based broth microdilution method; format: functional
Staphylococcus aureus [11] = experiment: Antibacterial activity against methicillin-resistant Staphylococcus aureus clinical isolate 1 assessed as bacterial growth inhibition incubated for 16 hrs by CLSI based broth microdilution method; format: functional
Staphylococcus aureus [12] = experiment: Antibacterial activity against Staphylococcus aureus clinical isolate 129 assessed as bacterial growth inhibition incubated for 16 hrs by CLSI based broth microdilution method; format: functional
Staphylococcus aureus [13] = experiment: Antibacterial activity against Staphylococcus aureus clinical isolate 138 assessed as bacterial growth inhibition incubated for 16 hrs by CLSI based broth microdilution method; format: functional
Staphylococcus aureus [14] = experiment: Antibacterial activity against Staphylococcus aureus clinical isolate 147 assessed as bacterial growth inhibition incubated for 16 hrs by CLSI based broth microdilution method; format: functional
Staphylococcus aureus [15] = experiment: Antibacterial activity against Staphylococcus aureus clinical isolate 156 assessed as bacterial growth inhibition incubated for 16 hrs by CLSI based broth microdilution method; format: functional
[16] = tested on: Staphylococcus epidermidis; experiment: Antibacterial activity against Staphylococcus epidermidis clinical isolate CL-1 assessed as bacterial growth inhibition incubated for 16 hrs by CLSI based broth microdilution method; format: functional
[17] = Lipophilicity, LogP of compound in octanol-water mixture incubated for 1 hr by UV-vis spectroscopy; format: physicochemical
Method in brief: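 Shake-flask partition: compound in octanol (1% v/v DMSO) mixed with equal volume water, stirred vigorously, left 1 h at room temperature to separate. Octanol-phase concentration measured by UV-Vis at 370 or 380 nm against a serial-dilution standard curve. Water concentration obtained by mass balance; LogP = log10(Coct/Cw). Acetophenone as positive control. Three independent experiments.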

O=[N+]([O-])c1ccc(CS(=O)(=O)Oc2c(Br)cc(Br)c3nc4ccccc4nc23)cc1
Activity [1]: inactive
diameter of the inhibition zone (DIZ) (Staphylococcus aureus [2]): 1.13 cm2
MIC (Staphylococcus aureus [3]): 0.78 µM (≈ 0.431 µg/mL)
MIC (Staphylococcus aureus [4]): 0.78 µM (≈ 0.431 µg/mL)
MIC (Staphylococcus aureus [5]): 1.56 µM (≈ 0.863 µg/mL)
MIC [6]: 4.69 µM (≈ 2.59 µg/mL)
MIC [7]: 4.69 µM (≈ 2.59 µg/mL)
MIC (Enterococcus): 9.38 µM (≈ 5.19 µg/mL)
MIC (Enterococcus faecalis): 37.5 µM (≈ 20.7 µg/mL)
MIC (Streptococcus pneumoniae): 4.69 µM (≈ 2.59 µg/mL)
hemolysis at 200 µM [8]: < 1%
CC50 at 48 h [9]: 51.7 µM
MIC (Staphylococcus aureus [10]): 2.35 µM (≈ 1.3 µg/mL)
MIC (Staphylococcus aureus [11]): 3.13 µM (≈ 1.73 µg/mL)
MIC (Staphylococcus aureus [12]): 6.25 µM (≈ 3.46 µg/mL)
MIC (Staphylococcus aureus [13]): 4.69 µM (≈ 2.59 µg/mL)
MIC (Staphylococcus aureus [14]): 6.25 µM (≈ 3.46 µg/mL)
MIC (Staphylococcus aureus [15]): 6.25 µM (≈ 3.46 µg/mL)
MIC [16]: 6.25 µM (≈ 3.46 µg/mL)
logP at 1 h [17]: 0.42
